Measured values gathered from unrelated publications.
Lines come from different studies, so protocols differ.
Observed: cell growth or viability

With `CC1(C)S[C@@H]2[C@H](NC(=O)[C@H](N)c3ccc(O)cc3)C(=O)N2[C@H]1C(=O)O` the IC50 was greater than 30 µM (VCaP; CCK-8; 72 h).
`N#Cc1ccc(COC[C@H]2O[C@@H](n3c(NCc4ccc(Cl)c(Cl)c4)nc4c(N)ncnc43)[C@H](O)[C@@H]2O)cc1` has an IC50 of greater than 20 µM (CAL-27; 72 h).
`O=C1CCCCC1C1C2C=CC=CC1C(C1CC1)=C2` (stereo not shown) has an IC50 of 0.017 µM (K562; flow cytometry).
`Cc1cc(NC(=O)c2cccc3cc(-c4cccc5[nH]nc(N)c45)ccc23)ccc1F` gave an IC50 of greater than 20 µM (GL261; CCK-8; 72 h).
`Cc1cn([C@H]2C[C@H](N=[N+]=[N-])[C@@H](CO)O2)c(=O)[nH]c1=O` gave an IC50 of greater than 30 µM (VCaP; CCK-8; 72 h).
For `O=C(NC(=S)NCc1ccc(CNC(=S)NC(=O)c2ccc3ccccc3c2)cc1)c1ccc2ccccc2c1`, the IC50 was 91.4 µM (MCF-10A; 48 h).
The IC50 of `CC(C)c1cc(-c2n[nH]c(=O)n2-c2ccc3c(ccn3C)c2)c(O)cc1O` is reported as 0.024 µM (MDA-MB-415; imaging; 24 h).
With `CCCCc1cccc(-c2cnc3c(n2)CCCC3)c1` the IC50 was greater than 50 µM (MCF-10A; 48 h).
With `COc1cc(C2Oc3cc([C@H]4Oc5cc(O)cc(O)c5C(=O)[C@@H]4O)ccc3OC2CO)ccc1O` (stereo partly shown) the IC50 was 18.8 µM (SNU-423; CCK-8; 72 h).
The IC50 of `COc1cc(OC)c(/C=C/S(=O)(=O)Nc2ccc(OC)c(N)c2)c(OC)c1` is reported as 0.004 µM (N417; trypan blue; 96 h).
With `CN(C)CC[C@@H](c1ccc(Cl)cc1)c1ccccn1` the IC50 was greater than 20 µM (CAL-27; 72 h).
`c1ccc(-c2cccc(-c3cnc4c(n3)CCCC4)c2)cc1` gave an IC50 of greater than 50 µM (MCF-10A; 48 h).
The IC50 of `COc1cc(Nc2nccc(-c3cnn4nc(OC)ccc34)n2)cc(C(F)(F)F)c1` is reported as 0.41 µM (OVK18; ATP luminescence).
`CC(=O)CC(c1ccccc1)c1c(O)c2ccccc2oc1=O` (stereo not shown) gave an IC50 of greater than 20 µM (CAL-27; 72 h).
The IC50 of `C=CC1=C(C(=O)O)N2C(=O)[C@@H](NC(=O)/C(=N\OCC(=O)O)c3csc(N)n3)[C@H]2SC1` is reported as greater than 30 µM (VCaP; CCK-8; 72 h).
With `O=C(C=C[c-]1cccc1)c1ccc[nH]1.[Fe+2].c1cc[cH-]c1` the IC50 was 76.5 µM (4T1; MTT; 72 h).
`CCCCCc1ccc(-c2cnc3c(n2)CCCC3)cc1` has an IC50 of greater than 50 µM (MCF-10A; 48 h).
`CCN(CC)CCNC(=O)COc1ccc(OC)cc1` gave an IC50 of greater than 20 µM (CAL-27; 72 h).
`O=C(Nc1nnnn1C1CCCCC1)c1ccc2ccccc2c1` gave an IC50 of 81 µM (MCF-10A; 48 h).
`O=C1Nc2ccc(Cl)cc2[C@@](C#CC2CC2)(C(F)(F)F)O1` has an IC50 of greater than 20 µM (CAL-27; 72 h).
For `COc1ccc(-c2cnc3c(n2)CCCC3)nc1`, the IC50 was greater than 50 µM (MCF-10A; 48 h).
For `CC(C)C(=O)SCCCCCCC(=O)Nc1nc(-c2ccccc2)cs1`, the IC50 was 1.15 µM (CAL-27; 72 h).
`COc1cccc2c1C(=O)c1c(O)c3c(c(O)c1C2=O)C[C@@](O)(C(=O)CO)C[C@@H]3O[C@H]1C[C@H](N)[C@H](O)[C@H](C)O1` has an IC50 of 1.2 µM (MCF-10A; 48 h).
`O=C(c1cc(Cl)c(Cl)[nH]1)c1c(O)ccc(Cc2cc(C(c3csc(-c4ccccc4O)n3)c3ccc(O)c(C(=O)c4cc(Cl)c(Cl)[nH]4)c3O)c(O)c(C(=O)c3cc(Cl)c(Cl)[nH]3)c2O)c1O` (stereo not shown) has an IC50 of 28 µg/mL (MDCK; MTT; 72 h).
`CCN(CC)CCOC(=O)C1(c2ccc([N+](=O)[O-])cc2)CCCC1` gave an IC50 of greater than 20 µM (CAL-27; 72 h).
`C[C@H]1[C@@H](O)O[C@@H]2O[C@@]3(C)CC[C@H]4[C@H](C)CC[C@@H]1[C@@]24OO3` has an IC50 of 44.4 µM (MCF-10A; CCK-8; 48 h).
`CC(C)C[C@H](NC(=O)[C@H](Cc1ccccc1)NC(=O)c1cnccn1)B(O)O` has an IC50 of 0.011 µM (SCLC-21H; ATP luminescence).
`CC(C)c1cccc(C(C)C)c1N1CCN(c2c(C(C)C)cccc2C(C)C)C1=[Se]` has an IC50 of 15.8 µM (HCT-15; MTT; 72 h).
With `CNC(=O)c1ccc(N2C(=S)N(c3cnc(C#N)c(C(F)(F)F)c3)C(=O)C23CCC3)cc1F` the IC50 was 0.39 µM (VCaP; ATP luminescence; 6 days).
`CCCCc1ccc2[nH]c(NC(=O)OC)nc2c1` gave an IC50 of 0.284 µM (GTL 16; CCK-8; 72 h).
`CCCCOc1ccc(-c2cnc3c(n2)CCCC3)cc1` gave an IC50 of 25 to 50 µM (MCF-10A; 48 h).
